Source: ChEMBL document CHEMBL1132173, “Novel derivatives of 2-pyridinemethylamine as selective, potent, and orally active agonists at 5-HT1A receptors” (J Med Chem, 1999)

Tests used:
[1] = target: T1, 5-hydroxytryptamine receptor 1A (Homo sapiens, UniProt P08908); assay: In vitro effective concentration required to inhibit forskolin-stimulated cAMP levels in HA7 cells expressing human 5-HT1A receptor; format: functional, cell-based
T1 sequence (P08908 whole entry): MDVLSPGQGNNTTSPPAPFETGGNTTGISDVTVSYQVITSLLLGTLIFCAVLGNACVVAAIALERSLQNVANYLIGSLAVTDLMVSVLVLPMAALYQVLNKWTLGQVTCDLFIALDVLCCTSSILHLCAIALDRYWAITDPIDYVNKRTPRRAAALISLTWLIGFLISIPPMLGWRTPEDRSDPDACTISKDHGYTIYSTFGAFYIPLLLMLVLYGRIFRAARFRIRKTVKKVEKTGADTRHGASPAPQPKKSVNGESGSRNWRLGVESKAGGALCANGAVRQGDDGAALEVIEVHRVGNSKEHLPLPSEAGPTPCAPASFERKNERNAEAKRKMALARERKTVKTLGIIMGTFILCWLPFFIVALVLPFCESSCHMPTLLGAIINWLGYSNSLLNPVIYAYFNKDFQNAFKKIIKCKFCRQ
Method in brief: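 HeLa HA7 cells stably expressing human 5-HT1A, at 80–90% confluency, antibiotic-free for 24 h. Preincubated 10 min at RT in DMEM/10 mM Hepes, then drug at 0.1 nM–100 µM with 100 µM forskolin and 100 µM IBMX for 10 min at RT. Stopped with 0.1 N HCl; cAMP by radioimmunoassay as % of forskolin control; pEC50.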

[2] = target: T2, 5-hydroxytryptamine receptor 1A (Rattus norvegicus, UniProt P19327); assay: Binding affinity towards 5-hydroxytryptamine 1A receptor in rat cortex using [3H]8-OH-DPAT as a radioligand
T2 sequence (P19327 whole entry): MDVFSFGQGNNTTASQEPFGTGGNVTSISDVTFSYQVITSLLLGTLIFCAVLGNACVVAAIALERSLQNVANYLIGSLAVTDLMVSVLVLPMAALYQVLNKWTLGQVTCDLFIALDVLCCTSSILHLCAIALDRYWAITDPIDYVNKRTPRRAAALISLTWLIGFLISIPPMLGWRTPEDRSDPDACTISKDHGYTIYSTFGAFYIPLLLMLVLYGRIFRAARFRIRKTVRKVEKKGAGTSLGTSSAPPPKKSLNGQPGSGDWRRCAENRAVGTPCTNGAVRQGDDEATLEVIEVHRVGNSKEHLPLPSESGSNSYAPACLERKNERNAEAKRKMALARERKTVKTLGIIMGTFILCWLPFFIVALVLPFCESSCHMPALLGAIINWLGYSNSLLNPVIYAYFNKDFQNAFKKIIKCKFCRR
Method in brief: (§1)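 Rat tissue membranes, competition against radioligand at 23 °C. Nonspecific binding: 5-HT for 5-HT1A (30 min), (+)-butaclamol for D2 (60 min), phentolamine for α1 (30 min). Tris HCl 50 mM pH 7.4 buffers. Filtration through glass-fibre filters, then scintillation counting. Run in triplicate; IC50 by nonlinear regression; Ki by Cheng–Prusoff; mean pKi of three determinations.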

[3] = target: T3, Adrenergic receptor alpha-1 (Rattus norvegicus, UniProt P15823+P23944+P43140); assay: Binding affinity towards Alpha-1 adrenergic receptor using prazosin as a radioligand in rat cortex; method in brief: as §1
T3 sequence (P15823 whole entry): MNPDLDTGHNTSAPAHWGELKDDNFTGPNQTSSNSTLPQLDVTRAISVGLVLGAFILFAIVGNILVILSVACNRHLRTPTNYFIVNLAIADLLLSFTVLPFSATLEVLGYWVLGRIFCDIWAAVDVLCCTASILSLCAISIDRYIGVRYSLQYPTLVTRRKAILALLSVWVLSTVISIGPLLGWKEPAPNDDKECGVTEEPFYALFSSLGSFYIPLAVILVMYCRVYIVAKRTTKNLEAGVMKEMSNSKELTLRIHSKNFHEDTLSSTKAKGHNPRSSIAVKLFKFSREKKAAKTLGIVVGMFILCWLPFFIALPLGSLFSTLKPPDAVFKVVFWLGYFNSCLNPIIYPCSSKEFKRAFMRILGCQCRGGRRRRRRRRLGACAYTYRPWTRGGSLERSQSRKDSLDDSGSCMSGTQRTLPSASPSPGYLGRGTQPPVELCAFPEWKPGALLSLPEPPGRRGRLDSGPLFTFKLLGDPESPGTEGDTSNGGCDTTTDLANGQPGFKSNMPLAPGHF
T3 sequence (P23944 whole entry): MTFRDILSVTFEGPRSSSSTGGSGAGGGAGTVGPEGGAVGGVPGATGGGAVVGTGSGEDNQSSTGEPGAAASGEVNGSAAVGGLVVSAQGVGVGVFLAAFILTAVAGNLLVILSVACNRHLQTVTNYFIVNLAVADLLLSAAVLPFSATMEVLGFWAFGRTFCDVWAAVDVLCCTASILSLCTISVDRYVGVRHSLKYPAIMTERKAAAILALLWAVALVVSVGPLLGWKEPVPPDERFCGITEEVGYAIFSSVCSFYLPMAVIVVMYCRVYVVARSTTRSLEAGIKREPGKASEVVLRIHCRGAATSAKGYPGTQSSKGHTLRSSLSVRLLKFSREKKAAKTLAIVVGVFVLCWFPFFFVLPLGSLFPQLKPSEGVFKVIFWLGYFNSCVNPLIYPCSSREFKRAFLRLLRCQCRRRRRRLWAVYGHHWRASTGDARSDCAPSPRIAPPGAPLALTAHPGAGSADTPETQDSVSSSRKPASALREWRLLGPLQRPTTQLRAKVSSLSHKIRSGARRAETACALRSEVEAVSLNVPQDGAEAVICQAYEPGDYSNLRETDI
T3 sequence (P43140 whole entry): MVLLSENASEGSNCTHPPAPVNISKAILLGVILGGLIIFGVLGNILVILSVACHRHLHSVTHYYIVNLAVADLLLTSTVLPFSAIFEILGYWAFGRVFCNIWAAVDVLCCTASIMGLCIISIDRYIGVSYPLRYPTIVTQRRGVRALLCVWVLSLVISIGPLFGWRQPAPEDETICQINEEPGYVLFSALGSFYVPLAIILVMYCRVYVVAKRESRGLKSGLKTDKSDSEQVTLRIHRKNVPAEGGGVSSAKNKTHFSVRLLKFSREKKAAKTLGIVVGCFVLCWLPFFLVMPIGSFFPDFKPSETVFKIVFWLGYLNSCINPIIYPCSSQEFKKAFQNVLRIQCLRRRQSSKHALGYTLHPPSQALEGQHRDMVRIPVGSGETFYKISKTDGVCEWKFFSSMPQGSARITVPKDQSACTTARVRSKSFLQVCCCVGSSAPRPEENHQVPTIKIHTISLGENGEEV

[4] = target: D(2) dopamine receptor (Rattus norvegicus, UniProt P61169); assay: Binding affinity towards Dopamine receptor D2 in rat striatum using YM-09151-2 as a radioligand; format: tissue-based; method in brief: as §1
D(2) dopamine receptor, sequence (P61169 whole entry): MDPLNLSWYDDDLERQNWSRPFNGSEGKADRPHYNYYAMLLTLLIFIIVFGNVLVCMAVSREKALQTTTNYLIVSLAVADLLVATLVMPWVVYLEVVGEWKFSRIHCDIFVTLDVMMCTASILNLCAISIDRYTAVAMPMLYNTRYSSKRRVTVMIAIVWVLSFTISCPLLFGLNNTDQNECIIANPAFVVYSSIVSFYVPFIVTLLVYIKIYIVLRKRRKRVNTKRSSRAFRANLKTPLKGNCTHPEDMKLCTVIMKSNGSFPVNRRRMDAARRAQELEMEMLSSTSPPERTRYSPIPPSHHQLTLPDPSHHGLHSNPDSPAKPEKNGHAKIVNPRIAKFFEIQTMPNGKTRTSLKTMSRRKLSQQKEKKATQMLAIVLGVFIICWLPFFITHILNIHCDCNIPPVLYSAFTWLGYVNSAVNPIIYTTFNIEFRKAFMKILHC

[5] = test system: Rattus norvegicus; assay: Effective intraperitoneal dose in vivo in rat after 15 mins to induce lower lip retraction; format: functional; conditions: ip, 0.25 h
Method in brief: (§2)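 Observed in 10 min windows centred 15 and 60 min post-dose, 10 s each minute, scoring lower lip retraction present or absent (0–10).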

[6] = test system: Rattus norvegicus; assay: Effective intraperitoneal dose in vivo in rat after 60 mins to induce lower lip retraction; format: functional; conditions: ip, 1 h; method in brief: as §2
[7] = test system: Rattus norvegicus; assay: Induction of lower lip retraction in rat 60 min after administration, effective peroral dose determined in vivo; format: functional; conditions: po, 1 h; method in brief: as §2
[8] = species: Rattus norvegicus; assay: Potency to produce a significant inhibition of immobility in rat; format: functional
Method in brief: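 Rat forced swim, 5 min test 24 h after a 15 min pre-swim, with oral dose (10 mL/kg) 60 min before the test, n = 10 per dose. Significant response: immobility <138 s, a value seen in <5% of vehicle controls. ED50 by linear interpolation of % responders.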

[9] = species: Rattus norvegicus; assay: Maximum inhibition of immobility in the rat (Expressed as percentage of immobility observed in vehicle controls); format: functional
Method in brief: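 Rat forced swim: 15 min pre-swim in 17 cm water at 25 °C, then 5 min test 24 h later with blind scoring of immobility. Oral dosing (10 mL/kg) 60 min before the test, n = 10 per dose. Inhibition is the difference in median immobility from vehicle controls, as % of the control median.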

Row | SMILES | EC50 [1] [nM] | Ki [2] [nM] | Log Ki [3] | Ki [4] [nM] | ED50 [5] [mg/kg] | ED50 [6] [mg/kg] | ED50 [7] [mg/kg] | ED50 [8] [mg/kg] | Inhibition [9] [%]
1 | O=C(c1ccc(Cl)c(Cl)c1)N1CCC(F)(CNCc2cccc(-c3cccs3)n2)CC1 | 12 | 1.23 | -6.72 | 457 | 0.32 | 0.32 | 1.3 |  | 
2 | Cc1ccc(C(=O)N2CCC(F)(CNCc3cccc(N(C)C)n3)CC2)cc1Cl | 5.75 | 0.269 | -6.86 | 129 | 0.08 | 0.08 | 0.32 |  | 
3 | Cc1cc(CNCC2(F)CCN(C(=O)c3ccc(F)c(Cl)c3)CC2)nc(N(C)C)c1 | 33.1 | 0.562 |  |  | 0.32 |  | 0.89 |  | 
4 | Cc1ccc(CNCC2(F)CCN(C(=O)c3ccc(F)c(Cl)c3)CC2)nc1-n1cccn1 | 14.8 | 0.447 |  |  | 0.32 |  | 1.3 |  | 
5 | O=C(c1ccc(F)c(Cl)c1)N1CCC(F)(CNCc2cccc(-c3ccco3)n2)CC1 | 3.47 |  | -6.12 |  | 0.08 | 0.11 | 0.32 | 0.09 | >80
6 | Cc1ccc(CNCC2(F)CCN(C(=O)c3ccc(F)c(Cl)c3)CC2)nc1-c1cc[nH]n1 | 2.75 | 2.19 |  |  | 0.32 |  | 0.89 |  | 
7 | CN(C)c1cccc(CNCC2(F)CCN(C(=O)c3cccc(Cl)c3)CC2)n1 | 10 | 0.0977 | -6.81 | 617 | 0.08 | 0.11 | 0.32 |  | 
8 | O=C(c1ccc(Cl)c(Cl)c1)N1CCC(F)(CNCc2cccc(-c3ccco3)n2)CC1 | 2.63 | 1.05 | -6.39 | 1200 | 0.16 | 0.23 | 0.32 |  | 
9 | CNc1cccc(CNCC2(F)CCN(C(=O)c3ccc(Cl)c(Cl)c3)CC2)n1 | 6.61 |  | -6.92 |  | 0.11 | 0.23 | 0.32 |  | 
10 | O=C(c1ccc(F)c(Cl)c1)N1CCC(F)(CNCc2cccc(-n3cccn3)n2)CC1 | 12.3 | 0.49 |  |  | 0.32 |  | 1.3 |  | 
11 | O=C(c1ccc(Cl)c(Cl)c1)N1CCC(F)(CNCc2cccc(-c3cnco3)n2)CC1 | 8.91 | 0.468 | -5.9 | 2240 | 0.32 | 0.32 | 1.3 |  | 
12 | O=C(c1ccc(Cl)c(Cl)c1)N1CCC(F)(CNCc2cccc(N3CCC3)n2)CC1 | 10.7 | 0.2 | -6.35 | 309 | 0.32 | 0.45 | 0.45 |  | 
13 | Cc1ccc(N(C)C)nc1CNCC1(F)CCN(C(=O)c2ccc(F)c(Cl)c2)CC1 | 47.9 | 0.468 |  |  | 0.63 |  | 1.3 |  | 
14 | O=C(c1ccc(Cl)c(Cl)c1)N1CCC(F)(CNCc2cccc(-c3nccs3)n2)CC1 | 22.9 | 0.794 | -6.26 | 3390 | 0.45 | 0.89 | 1.3 |  | 
15 | O=C(c1ccc(Cl)c(Cl)c1)N1CCC(F)(CNCc2cccc(-c3cc[nH]n3)n2)CC1 | 1.12 | 0.302 | -6.1 | 4070 | 0.32 | 0.32 | 1.3 |  | 
16 | CN(C)c1cccc(CNCC2(F)CCN(C(=O)c3ccc(Cl)c(Cl)c3)CC2)n1 | 2.95 |  | -6.76 |  | 0.62 | 0.45 | 0.32 |  | 
17 | CN(C)CCCN1c2ccccc2CCc2ccccc21 [IMIPRAMINE] |  |  |  |  |  |  |  | 80 | 31
